In PubChem BioAssay:
Calls of active or inactive are those of the source.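 The calls were made as follows, unless noted: active = GFP response above 150% of the DMSO level; inconclusive = fewer than 70 events counted for a yeast strain; inactive = the rest.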

Columns and labels:
[1] = hit retest on RPL19A-GFP reporter strain – cell-based, S. cerevisiae, flow cytometry, cherry picks, mother/daughter gates, confirmation (AID 2270;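 active = GFP response below 50% of the DMSO control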); conditions: 3 h, at 10 µM, stronger effect = lower value, 100 = same GFP as DMSO wells
[2] = yeast TOR pathway reporter LAP4-GFP change – cell-based, cherry picks, flow cytometry, mother/daughter gates, confirmation (AID 2271;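 active = GFP response above 150% of the DMSO control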;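 also: ratio of sample to DMSO plate mean so 100% equals DMSO level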); conditions: S. cerevisiae LAP4-GFP strain, 3 h, at 10 µM, stronger effect = higher value, 100 means same as DMSO control
Method in brief: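 System: GFP-fusion yeast strain | Input: Yeast cells seeded at OD600 of 0.2 | Technique: HT flow cytometry, GFP fluorescence channel | Read-out: % GFP response vs DMSO | Dosing: Single test-compound dose, 10 µM final | Controls: Positive rapamycin (400 ng/mL), negative DMSO | Times: 3 h treatment at 30 °C with rotation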

[3] = TOR pathway reporter MEP2-GFP, retest of hits – S. cerevisiae, flow cytometry GFP, cherry picks, confirmation (AID 2272;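 active = GFP response above 150% of the DMSO control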;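 also: ratio of well signal to plate DMSO mean so 100% equals DMSO level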); conditions: S. cerevisiae MEP2-GFP strain, 3 h, at 10 µM, stronger effect = higher value
[4] = yeast AGP1-GFP fluorescence change, single-dose – cell-based, flow cytometry, S. cerevisiae, cherry picks, confirmation (AID 2273);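 also: median GFP channel fluorescence over the whole cell population gate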; conditions: S. cerevisiae AGP1-GFP strain, 3 h, at 10 µM
[5] = TOR pathway CIT2 reporter hit retest – S. cerevisiae, GFP fusion, cherry picks, mother/daughter gates, confirmation (AID 2274); conditions: S. cerevisiae CIT2-GFP strain, flow cytometry, 3 h, at 10 µM, stronger effect = higher value
[6] = measured here: daughter cell gate
[7] = measured here: mother cell gate
[8] = measured here: daughter cell gate response
[9] = measured here: mother cell gate response

SMILES	GFP response vs DMSO [1]	GFP response vs DMSO [1, 6]	GFP response vs DMSO [1, 7]	GFP response relative to DMSO [2]	GFP response relative to DMSO [2, 8]	GFP response relative to DMSO [2, 9]	GFP response vs DMSO [3]	GFP response, % of DMSO [4]	GFP response, % of DMSO [5]	GFP response, % of DMSO [5, 6]	GFP response, % of DMSO [5, 7]
Cc1cc(C)nc(S/C=C/C(=O)c2ccccc2F)n1	103% (inactive)	102%	102%	120% (inactive)	119%	123%	107% (inactive)	94.3% (inactive)	95.2% (inactive)	98.1%	92.3%
COCCCN1C(=O)C2C(C(=O)Nc3cc(C)cc(C)c3)C3C=CC2(O3)C1C(=O)NC1CCCCC1 (stereo not drawn)	100% (inactive)	101%	101%	95% (inactive)	100%	98.3%	102% (inactive)	96.7% (inactive)	112% (inactive)	105%	114%
COc1cc(NC(=O)c2cccc([N+](=O)[O-])c2)ccc1NC(=O)c1cc2ccccc2o1	98% (inactive)	99.9%	97.8%	94.9% (inactive)	98.2%	95.1%	101% (inactive)	100% (inactive)	107% (inactive)	105%	108%
COc1ccc(NC(=O)c2ccccc2NC(=O)c2ccccc2)cc1	98.4% (inactive)	98.4%	99.2%	91.5% (inactive)	94.4%	89.7%	96.2% (inactive)	102% (inactive)	103% (inactive)	101%	102%
CCc1ccc(-c2csc(NC(=O)COC(=O)CCc3nc4ccccc4s3)n2)cc1	105% (inactive)	102%	106%	98.2% (inactive)	97.5%	98.4%	103% (inactive)	103% (inactive)	106% (inactive)	101%	105%
CCOC(=O)c1ccc2nc(Nc3nc4ccc(F)cc4s3)sc2c1	99.6% (inactive)	98.1%	99.3%	101% (inactive)	97.5%	102%	101% (inactive)	105% (inactive)	103% (inactive)	103%	103%
CCCc1[nH]nc2c1C(c1ccc(OC)cc1OC)C(C#N)=C(N)O2 (stereo not drawn)	99.8% (inactive)	99.9%	99.8%	92.8% (inactive)	91.2%	95.1%	105% (inactive)	90.4% (inactive)	94% (inactive)	89.9%	91.4%
CC1=CCC(C(=O)O)C(C(=O)Nc2ccc(-c3nc4ccc(C)cc4s3)cc2)C1 (stereo not drawn)	99.2% (inactive)	100%	100%	96.1% (inactive)	96.6%	96.2%	98.8% (inactive)	101% (inactive)	112% (inactive)	110%	113%
COc1cc(/C=C2\C(=O)ON=C2c2ccc(Cl)cc2)ccc1O	105% (inactive)	106%	99.4%	126% (inactive)	122%	128%	102% (inactive)	100% (inactive)	108% (inactive)	114%	99.8%
Cc1cccc(Sc2ccc([N+](=O)[O-])cn2)c1	98.6% (inactive)	98.9%	98%	92.4% (inactive)	92%	92%	105% (inactive)	104% (inactive)	103% (inactive)	103%	104%
O=[N+]([O-])c1ccc(S(=O)(=O)c2cccc(C(F)(F)F)c2)nc1	81.9% (inactive)	92.5%	75%	240% (active)	180%	221%	157% (inactive)	122% (inactive)	128% (inactive)	149%	110%
O=C(NCCO)c1c(O)c2cccc3c2n(c1=O)CC3	99.3% (inactive)	99.2%	99.4%	92.6% (inactive)	94.1%	94.2%	97.8% (inactive)	101% (inactive)	97.8% (inactive)	96.5%	96.6%
CC(=O)Oc1c(C)cc(Cl)cc1C(=O)Nc1ccc([N+](=O)[O-])cc1Cl	97% (inactive)	96%	98.2%	91.2% (inactive)	92%	93%	101% (inactive)	97.9% (inactive)	90.9% (inactive)	93.7%	89.8%
O=C(c1ccc([N+](=O)[O-])o1)N1CCN(c2nc3ccc(F)cc3s2)CC1	99.8% (inactive)	100%	98.4%	111% (inactive)	109%	115%	105% (inactive)	87.7% (inactive)	101% (inactive)	103%	96.1%
Clc1ccc(Nc2ncnc3ccc(Br)cc23)cc1	98.4% (inactive)	89.5%	99%	122% (inactive)	102%	124%	95.4% (inactive)	86.2% (inactive)	86.3% (inactive)	83.5%	84%
COc1ccc(NC(=O)/C(Cl)=C(/Cl)S(=O)Cc2ccccc2)cn1 (stereo not drawn)	104% (inactive)	114%	95.5%	262% (active)	227%	243%	118% (inactive)	103% (inactive)	114% (inactive)	134%	99.1%
C(=N\Nc1nc(-c2cccnc2)nc2ccccc12)/c1ccccc1	101% (inactive)	101%	102%	99.2% (inactive)	99.2%	98.3%	102% (inactive)	95.6% (inactive)	104% (inactive)	105%	103%

SMILES	GFP response vs DMSO [1]	GFP response vs DMSO [1, 6]	GFP response vs DMSO [1, 7]	GFP response relative to DMSO [2]	GFP response relative to DMSO [2, 8]	GFP response relative to DMSO [2, 9]	GFP response vs DMSO [3]	GFP response, % of DMSO [4]	GFP response, % of DMSO [5]	GFP response, % of DMSO [5, 6]	GFP response, % of DMSO [5, 7]
CCOC(=O)Cc1csc(NC(=O)CCCCCN2C(=O)c3cccc4cccc(c34)C2=O)n1	98.7% (inactive)	99.3%	99.3%	88.4% (inactive)	87.8%	89.7%	102% (inactive)	98.2% (inactive)	102% (inactive)	98.3%	101%
Cc1nc(C)c(-c2csc(NCCc3ccccc3)n2)s1	96.7% (inactive)	96.4%	95.9%	112% (inactive)	105%	113%	112% (inactive)	96.6% (inactive)	108% (inactive)	110%	107%
O=C(Oc1c(Cl)cc(Cl)c2cccnc12)c1ccco1	103% (inactive)	89.2%	100%	196% (active)	148%	199%	128% (inactive)	95.9% (inactive)	95.9% (inactive)	86.6%	93.2%
Oc1ccc(C2Nc3cccc4cccc(c34)N2)cc1	99% (inactive)	99.2%	99.4%	107% (inactive)	105%	111%	97.8% (inactive)	98.7% (inactive)	100% (inactive)	98.1%	102%
CCCN(CCC)S(=O)(=O)c1ccc(C(=O)Nc2nnc(-c3cc(OC)cc(OC)c3)o2)cc1	98.2% (inactive)	99.4%	99%	91.5% (inactive)	91.2%	91.9%	102% (inactive)	93.9% (inactive)	101% (inactive)	101%	101%
CC1(C(=O)OCc2cc(=O)n3cc(Br)ccc3n2)CC1(Cl)Cl (stereo not drawn)	92.5% (inactive)	89.9%	93.8%	133% (inactive)	123%	139%	94.4% (inactive)	103% (inactive)	88.5% (inactive)	87.3%	88.8%
COc1cccc2c1Oc1ncccc1N(C(=O)CCC(=O)NCc1ccc(F)cc1)C2	98% (inactive)	98.1%	98.2%	101% (inactive)	101%	99.3%	102% (inactive)	96.6% (inactive)	105% (inactive)	105%	104%
COc1ccc(/C=N\NC(=O)c2cc(OCC(F)(F)F)ccc2OCC(F)(F)F)cc1	93.7% (inactive)	97.9%	94%	96.7% (inactive)	97.6%	98.3%	102% (inactive)	94.8% (inactive)	98.3% (inactive)	99.1%	95%
COc1ccccc1CN1C(=O)c2cccc3cccc(c23)C1=O	100% (inactive)	100%	100%	91.9% (inactive)	90.7%	91.6%	104% (inactive)	108% (inactive)	99.3% (inactive)	100%	98%
O=C(O)C1Sc2[nH]c(=O)sc2C2c3cc(Br)ccc3OC(=O)C12 (stereo not drawn)	96.3% (inactive)	97.6%	96.8%	171% (active)	150%	200%	195% (active)	102% (inactive)	111% (inactive)	108%	113%
COc1cccc(N=Nc2ccc3cccnc3c2O)c1	99.8% (inactive)	97.6%	101%	147% (inactive)	140%	146%	120% (inactive)	93.2% (inactive)	98.8% (inactive)	103%	96.8%
COc1ccc(/C=N/Nc2nnc(C)n2N)cc1OC(C)=O	99.5% (inactive)	100%	99%	94.2% (inactive)	96.5%	92.6%	104% (inactive)	102% (inactive)	104% (inactive)	104%	103%
Cc1cc(C)c(S(C)(=O)=O)c(S(=O)(=O)c2ccc(Cl)cc2)n1	100% (inactive)	100%	100%	99.2% (inactive)	97.6%	99.3%	98.3% (inactive)	100% (inactive)	103% (inactive)	103%	101%
N#Cc1cc(Sc2ccccn2)c([N+](=O)[O-])cc1C#N	107% (inactive)	110%	106%	121% (inactive)	123%	118%	143% (inactive)	106% (inactive)	123% (inactive)	125%	120%
COc1ccc([N+](=O)[O-])c(S(=O)(=O)c2ccc(Cl)cc2)n1	84.5% (inactive)	54.7%	74.7%	333% (active)	173%	309%	136% (inactive)	131% (inactive)	93.4% (inactive)	100%	78.8%
COc1ccccc1N1C(=O)CC(Sc2nccc(C)n2)C1=O (stereo not drawn)	101% (inactive)	98.6%	102%	95.7% (inactive)	95.9%	95.2%	99% (inactive)	99.6% (inactive)	98.8% (inactive)	93.8%	99.3%
